Usually viability stands for a read-out of living cells in per cent, often relative to untreated cells. A word on the inhibition: it is the relative decrease from the control value, in per cent.

Activity calls are given as the source filed them. Cut-off read from the data, not from the text of the source, unless noted: active = inhibition above about 30%; inactive = the rest.

The values below come from PubChem BioAssay.

Assay [1] is described as follows: reduced viability of SK-BR-3 breast cancer cells – cell-based, 24 h, human, pilot screen (AID 572;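 active = viability at or below 10% of carrier control in both of two separate runs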;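 note: compound exposure lasted between 18 and 24 h rather than exactly 24 h; 100% = carrier-treated control wells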). Conditions: SK-BR-3 viability, CellTiter-Glo luminescence, at 10 µM, stronger effect = lower value. In general terms: Cellular ATP, detected with luciferase, serves as a proxy for viable cell number.
Assay [2] is described as follows: HUVEC growth inhibition – cell-based, human, primary screen (AID 575;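 active = viability at or below 30% in both replicate assays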;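 note: 100% = median of untreated cell wells with 0.1% DMSO on each plate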). Conditions: HUVEC proliferation, CellTiter-Glo luminescence, 72 h; at 10 µM; stronger effect = lower value. Put shortly:
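Test system: primary human umbilical vein endothelial cells; medium: endothelial basal medium with 2% FBS plus growth supplements; dosing: 10 µM compound only; times: 72 h treatment at 37 °C; signal: CTG luminescence; read-out: % viability relative to median vehicle-well signal on each plate; control set: vehicle and MePR control wells; plate: 384-well, collagen-coated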

Assay [3] in a line: H69AR cell proliferation blockers – human, duplicate replicates, primary screen (AID 580;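 active = viability at or under a set limit in both replicates, limit being median viability minus 3 SD, cut at about 48% in these data, passing the limit was not always enough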;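 note: 100% = mean luminescence of untreated wells and 0% = no signal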). The following applies: H69AR lung tumor cells viability, ATP luminescence, 72 h; at 10 µM; stronger effect = lower value.
Assay [4] can be described thus: MRP1 drug-resistance reversers in H69AR cells – cell-based, doxorubicin co-treatment, pilot screen (AID 601;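 active = viability loss from added drug above about 55%, and viability with drug at most 40%, in both replicates, limit read from the data, passing the limit was not always enough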). The following applies: CellTiter-Glo, 72 h, at 10 µM; for differential viability (reversal): stronger effect = higher value.
Assay [5] in a line: yeast transport mutant growth inhibition pilot in 384-well plates, post-Golgi transport modulator project (AID 636; in the data active = inhibition above about 31%). Conditions: absorbance 615 nm, about 18 h, stronger effect = higher value.
A short description of assay [6]: growth suppression of yeast trafficking mutant, preliminary HTS, modulators of trafficking downstream of Golgi apparatus project, 1536-format plate, OD 615 nm (AID 637). Conditions: yeast transport mutant growth, absorbance 615 nm, 18 h; stronger effect = higher value.
Setting [7] is: H69AR cells + 2 uM doxorubicin, measured here: viability with 2 uM doxorubicin, stronger effect = lower value.
Where [8] appears, read: H69AR cells, compound alone cytotoxicity.

Turning to `COc1ccc2cc3cc(C(=O)NCC4CCCO4)oc3nc2c1` (stereo unspecified), the viability in assay [1] is 128% (inactive); in assay [2], 84.8% (inactive); in assay [3] it was 88.1% (inactive); in assay [4] (setting [7]), 83.4%; in assay [4] (setting [8]), 88.1%. The differential viability (reversal) in assay [4] (H69AR cells + 2 uM doxorubicin) is 4.77% (inactive). The inhibition is 1.69% (inactive) in assay [5] and 3.44% (inactive) in assay [6].
Consider `CCOc1ccc(S(=O)(=O)N(C)C)cc1-c1nc2c(C(C)(C)C)nn(C)c2c(=O)[nH]1`, for which the viability was 99% (inactive) in assay [1]; 103% (inactive) in assay [2]; 78.9% (inactive) in assay [3]; 78.1% in assay [4] (setting [7]); 78.9% in assay [4] (setting [8]). Moreover, the differential viability (reversal) in assay [4] (H69AR cells + 2 uM doxorubicin) is 0.77% (inactive). In addition, the inhibition in assay [5] is -2.03% (inactive); in assay [6] it was -3.09% (inactive).
As to `O=C(CN1C(=O)CC(c2ccco2)Sc2ccccc21)Nc1ccc2c(c1)OCCO2` (stereo unspecified), the viability is 130% (inactive) in assay [1]; 99% (inactive) in assay [2]; 76.9% (inactive) in assay [3]; 75.1% in assay [4] (setting [7]); 76.9% in assay [4] (setting [8]). Moreover, the differential viability (reversal) in assay [4] (H69AR cells + 2 uM doxorubicin) was 1.83% (inactive). Besides, the inhibition in assay [5] was -2.76% (inactive); in assay [6] it was -0.16% (inactive).
Regarding `[O-][n+]1onc2c1CCc1nnc(-c3ccccc3)cc1-2`, the viability is 93.5% (inactive) in assay [1]; 113% (inactive) in assay [2]; 76.2% (inactive) in assay [3]; 32.6% in assay [4] (setting [7]); 76.2% in assay [4] (setting [8]). Besides, the differential viability (reversal) in assay [4] (H69AR cells + 2 uM doxorubicin) is 43.7% (inactive). For the same compound, the inhibition was -1.18% (inactive) in assay [5] and 8.03% (inactive) in assay [6].
`CN(C)c1nc(N(C)C)nc(N(C)C)n1`: the viability in assay [1] is 95% (inactive); in assay [2], 106% (inactive); in assay [3], 96.8% (inactive); in assay [4] (setting [7]), 99.6%; in assay [4] (setting [8]) it was 96.8%. In addition, the differential viability (reversal) in assay [4] (H69AR cells + 2 uM doxorubicin) is -2.79% (inactive). Besides, the values for the inhibition in assay [5] and in assay [6] were -1.69% (inactive) and -2.67% (inactive), respectively.
On to `O=C(CCN1C(=O)c2ccccc2C1=O)N1CCN(C(=O)c2ccccc2)CC1`, for which the viability in assay [1] is 106% (inactive); in assay [2], 108% (inactive); in assay [3], 101% (inactive); in assay [4] (setting [7]), 92.3%; in assay [4] (setting [8]) it was 101%. For the same compound, the differential viability (reversal) in assay [4] (H69AR cells + 2 uM doxorubicin) is 8.3% (inactive). Moreover, the inhibition in assay [5] was -3.25% (inactive); in assay [6], 4.59% (inactive).
For `Cc1cc(C)n(CC(=O)O)n1`, the viability in assay [1] was 88% (inactive); in assay [2] it was 106% (inactive); in assay [3], 88.4% (inactive); in assay [4] (setting [7]), 107%; in assay [4] (setting [8]) it was 88.4%. The differential viability (reversal) in assay [4] (H69AR cells + 2 uM doxorubicin) is -18.8% (inactive). Moreover, the inhibition in assay [5] was -7.7% (inactive); in assay [6], -1.45% (inactive).
As for `CCOC(=O)N1CCC(NC(=O)C2CCC(Cn3c(=O)[nH]c4ccccc4c3=O)CC2)CC1` (stereo unspecified), the viability is 134% (inactive) in assay [1]; 64.8% (inactive) in assay [2]; 16.8% (active) in assay [3]; 24.6% in assay [4] (setting [7]); 16.8% in assay [4] (setting [8]). For the same compound, in assay [4] (H69AR cells + 2 uM doxorubicin), the differential viability (reversal) is -7.75% (inactive). Further, the inhibition in assay [5] was -5.71% (inactive); in assay [6] it was 0.66% (inactive).
In the case of `CCOC(=O)C1CCCN(CC(=O)NC2CC2)C1` (stereo unspecified), the viability in assay [1] is 112% (inactive); in assay [2], 96.6% (inactive); in assay [3], 88.2% (inactive); in assay [4] (setting [7]) it was 89.7%; in assay [4] (setting [8]), 88.2%. For the same compound, the differential viability (reversal) in assay [4] (H69AR cells + 2 uM doxorubicin) is -1.56% (inactive). The results for the inhibition in assay [5] and in assay [6] were -7.16% (inactive) and -2.91% (inactive), respectively.
For `Cc1c(NC(=O)Cn2nc(C(=O)O)c3ccccc3c2=O)c(=O)n(-c2ccccc2)n1C`, the viability in assay [1] is 116% (inactive); in assay [2], 102% (inactive); in assay [3] it was 101% (inactive); in assay [4] (setting [7]), 100%; in assay [4] (setting [8]), 101%. Besides, the differential viability (reversal) in assay [4] (H69AR cells + 2 uM doxorubicin) is 0.425% (inactive). Also, the inhibition in assay [5] is 2.88% (inactive); in assay [6], -6.45% (inactive).
Take `CCN(CC)CCNC(=O)c1ccc(N2CCCCC2)c(NS(=O)(=O)c2ccc(C)cc2)c1`: the viability in assay [1] is 81% (inactive); in assay [2] it was 18.5% (active); in assay [3], 76.6% (inactive); in assay [4] (setting [7]), 74.1%; in assay [4] (setting [8]), 76.6%. Further, in assay [4] (H69AR cells + 2 uM doxorubicin), the differential viability (reversal) was 2.53% (inactive). Besides, the inhibition in assay [5] was -6.13% (inactive); in assay [6], 7.21% (inactive).
For the compound `CC(N)C12CC3CC(C1)CC(C(C)N)(C3)C2` (stereo unspecified), the viability in assay [1] is 87% (inactive); in assay [2], 110% (inactive); in assay [3] it was 101% (inactive); in assay [4] (setting [7]), 89.4%; in assay [4] (setting [8]), 101%. The differential viability (reversal) in assay [4] (H69AR cells + 2 uM doxorubicin) was 11.4% (inactive). The inhibition was -3.6% (inactive) in assay [5] and -4.18% (inactive) in assay [6].
